# From PubChem BioAssay
# CRFR2-BP ag: agonists of human CRF-binding protein/CRF-R2 receptor complex. HEK293 CRF-R2/CRF-BP, calcium dye fluorescence (FLIPR); percent of saturating CRF peptide response. activation, % at 13.2 µM. 350,000 tested, 0.46% active. AID 588473;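 active means activation of at least 50%, plus an integration ratio under a set limit after plate pattern correction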;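 further: plate controls were neutral control wells without compound for no effect and CRF at EC100 for full effect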
# GPR7 antagonist: human neuropeptides B/W receptor 1 antagonism. inhibition, % at 4.4 µM. AID 1861. GPR7-expressing cells, fluorescence antagonist assay. P48145. 290,000 tested, 1.1% active; in the data active means inhibition above about 16%, passing the limit was not always enough;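 further: cells stimulated with the agonist NPW; 0% = agonist with vehicle and 100% = vehicle without agonist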
# CRFR2-BP antag: antagonists of CRF-binding protein/CRF-R2 receptor complex. inhibition, % at 11.8 µM. 350,000 tested, 0.59% active. HEK293 CRF-R2/CRF-BP, CRF-induced calcium fluorescence;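 active means inhibition of the ligand-induced calcium signal above about 50% at the single tested concentration, limit read from the data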
# TRPML3 agonist: activates the human TRPML3 channel; Q8TDD5; HEK293 TRPML3-YFP, Fluo-8 calcium fluorescence; 100% = the carbachol control signal; activation, % at 3 µM; 220,000 tested, 0.29% active; AID 1448;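 active means activation above its plate's cutoff, the mean activation of the plate's test wells plus 3 SD, cut at about 12% in these data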;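 further: 0% = DMSO only wells and 100% = carbachol wells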
# Target sequence (Q8TDD5 whole entry, looked up): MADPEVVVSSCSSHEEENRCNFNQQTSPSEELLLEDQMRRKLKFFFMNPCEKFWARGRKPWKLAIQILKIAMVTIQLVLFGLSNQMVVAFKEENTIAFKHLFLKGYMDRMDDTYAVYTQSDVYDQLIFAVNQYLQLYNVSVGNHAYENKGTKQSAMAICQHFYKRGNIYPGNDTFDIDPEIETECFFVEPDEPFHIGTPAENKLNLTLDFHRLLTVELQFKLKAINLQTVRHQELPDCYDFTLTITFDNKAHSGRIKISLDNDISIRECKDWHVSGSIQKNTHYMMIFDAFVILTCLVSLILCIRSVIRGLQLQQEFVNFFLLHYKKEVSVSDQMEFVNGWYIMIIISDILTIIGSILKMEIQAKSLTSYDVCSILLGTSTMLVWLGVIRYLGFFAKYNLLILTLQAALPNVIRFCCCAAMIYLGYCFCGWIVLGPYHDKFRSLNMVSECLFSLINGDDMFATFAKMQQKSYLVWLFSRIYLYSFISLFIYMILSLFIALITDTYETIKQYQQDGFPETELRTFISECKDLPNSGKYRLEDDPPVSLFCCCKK
#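 system = HEK293 cells stably carrying human TRPML3-YFP | doses = one concentration, 3 µM nominal, 0.3% DMSO | timing = dye loading 1 h 37 °C then 30 min ambient, 125 s read | detection = Fluo-8 calcium dye fluorescence, ex 470-495, em 515-575 nm | benchmarks = high control carbachol 87 µM, low control DMSO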
# TRPN1 ag: agonists of zebrafish TRPN1 channel | HEK293 zebrafish TRPN1-YFP, Fluo-8 calcium fluorescence; 100% = response to 87 µM carbachol | activation, % at 3 µM | 220,000 tested, 0.18% active;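 active means activation above its plate's cutoff, the mean activation of test wells on that plate plus 3 SD, cut at about 19% in these data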;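 further: 0% = DMSO alone and 100% = 87 µM carbachol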
#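 Material: zebrafish TRPN1-YFP in HEK293 cells. Doses: one dose of 3 µM, 0.3% DMSO. Incubation: dye 1 h 37 °C plus 30 min RT. Measured by: intracellular calcium fluorescence with Fluo-8.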
# An asterisk follows results filed as active; / = not tested or not shown. Compounds with a hit are over-represented: about 2% of the library has one in this group of screens.
SMILES,CRFR2-BP ag,GPR7 antagonist,CRFR2-BP antag,TRPML3 agonist,TRPN1 ag
COCCn1nnnc1C(c1ccc(OC)cc1OC)N1CCN(c2ccccc2F)CC1 (configuration not stated),0,21*,-5,0,-1
COc1cc(NC(=O)[C@H](C)NC(=O)N2CCn3c2nc2ccccc23)cc(OC)c1,0,-13,86*,/,/
Cc1ccc(NC(=O)Nc2ccccc2)cc1[N+](=O)[O-],-2,25*,13,8,16
CCCCn1c(N)c(Br)c(=O)[nH]c1=O,1,-8,-3,0,1
O=C(CCNS(=O)(=O)c1ccccc1C(F)(F)F)NCCCN1CCOCC1,2,/,-1,/,/
O=C(Nc1cccc(Cl)c1N1CCCC1)c1ccc([N+](=O)[O-])o1,0,-12,1,1,1
O=C(COC(=O)c1c(F)cccc1F)Nc1ccccc1OC(F)F,-2,-4,13,/,/
C=CCNC(=O)c1ccccc1NC(=O)C1CCN(S(=O)(=O)c2ccc(SC)cc2)CC1,4,10,-23,/,/
O=[N+]([O-])c1cc([N+](=O)[O-])c2oc(-c3ccccc3)c(Br)c2c1O,4,-17,57*,/,/
Cc1c(N)cccc1-n1cccc1,4,-2,1,0,0
COc1ccc(N2CCN(CCCNC(=O)C(=O)c3c(C)[nH]c4ccccc34)CC2)cc1,0,-11,62*,/,/
CCCOc1ccc(C(=O)CCC(=O)OCC(=O)Nc2cc(C)on2)cc1,/,-3,/,0,-1
CC(NC(=O)COC(=O)C12CC3CC(CC(Br)(C3)C1)C2)c1ccccc1 (configuration not stated),6,/,62*,/,/
CC1=C(C(=O)N2CCOCC2)CC(CC(=O)NCc2ccco2)C(=O)N1Cc1ccccc1 (configuration not stated),0,/,2,/,/
CC(NCc1ccccc1Cl)C(=O)Nc1ccc(C#N)cc1 (configuration not stated),0,18*,-6,0,0
CCOC(=O)c1c(/N=C/c2cc([N+](=O)[O-])ccc2O)sc(C)c1C,1,23*,9,1,2
COC(=O)[C@@]1(Cc2ccc(F)cc2)[C@H]2c3cc(C(=O)N(C)C)n(Cc4ccc(OC)c(OC)c4)c3C[C@H]2CN1C(=O)c1ccccc1,1,10,7,1,5
COc1ccc(NS(=O)(=O)c2ccc(C(=O)N3CCC(C)CC3)cc2)cc1,65*,/,-9,/,/
CCOC1=C/C(=C/c2c(N)n3nc(-c4ccccc4)sc3nc2=O)C=CC1=O,73*,-6,-134,0,1
Cc1ccc(C(=O)N/C(=C\c2ccc(-c3ccc([N+](=O)[O-])cc3)o2)C(=O)NC2CCS(=O)(=O)C2)cc1 (configuration not stated),95*,-9,-126,2,2
CC(C)c1ccc(-n2c(-c3ccccc3)c[n+]3c2CCc2ccccc2-3)cc1,8,68*,-13,0,3
Cc1ccc(-c2nn(C)c(=O)c3ccccc23)cc1CO,-3,4,69*,0,1
CC(NS(=O)(=O)c1ccccc1)C1CC2CCC1C2 (configuration not stated),0,/,6,/,/
N#C/C(=C(/O)c1cccc(F)c1)c1nc2ccccc2s1,51*,-8,43,1,13
COC(=O)Cc1ccc(OC(=O)CCS(=O)(=O)c2ccc(Cl)cc2)cc1,0,/,-6,/,/
SMILES,CRFR2-BP ag,GPR7 antagonist,CRFR2-BP antag,TRPML3 agonist,TRPN1 ag
Cn1cc(S(=O)(=O)N2CCc3ccccc32)cc1C(=O)NC1CCCCC1,1,-13,-7,/,/
COc1ccc(C)cc1N(CC(=O)N1CCCCCC1)S(=O)(=O)c1ccc(C)cc1,13,7,-27,/,/
O=C(CCC(=O)N1CCOc2ccccc21)NC1CCCCCC1,0,-10,74*,/,/
CC(C)N1C(=O)S/C(=C/c2ccccc2OCc2ccc(C(=O)O)cc2)C1=O,4,-8,69*,0,-1
COc1ccc(C2=CC(c3ccc(OC)c(OC)c3)n3nnnc3N2)c(OC)c1 (configuration not stated),88*,0,-1,0,2
Cc1nnc(SCC(=O)N(C2CCCCC2)C2CCS(=O)(=O)C2)n1C (configuration not stated),0,/,15,/,/
CC(=O)Nc1ccc(CN2CCCC(CO)(Cc3cccc(Cl)c3)C2)cc1 (configuration not stated),56*,9,-41,0,3
COc1ccc(N(C)S(=O)(=O)c2cccc(C(=O)OCC(=O)NCc3ccccc3OC)c2)cc1,4,19*,2,2,4
C=C[C@H]1CN2CC[C@H]1C[C@H]2[C@H](O)c1ccnc2ccc(OC)cc12,1,/,-2,/,/
Cc1cccc(OCCCC(=O)NC(C)C)c1,0,-6,82*,0,2
Cc1noc(C)c1CSCC(=O)OCc1nnc(-c2ccc([N+](=O)[O-])cc2)o1,2,/,6,/,/
CCc1cc2c(=O)oc(-c3ccccc3F)nc2s1,1,-9,-9,/,/
Cc1ccc(NC(=O)COC(=O)CCC(=O)c2cccs2)c(Br)c1,-1,/,59*,/,/
CCn1c(SCC(=O)Nc2ccccc2F)nnc1-c1ccoc1C,1,-2,-4,/,/
Cn1c(=O)c(C(=O)COc2ccc(C#N)cc2)c(N)n(Cc2ccccc2)c1=O,55*,5,24,2,4
COCc1ccc(CN2CCC(C(=O)Nc3cccc(-c4cscn4)c3)CC2)o1,2,-10,90*,/,/
Cc1ccc(N=C2NC(=O)/C(=C/c3cn(C)c4ccccc34)S2)cc1C,64*,-3,-55,4,8
COc1ccc(/C=N/n2c(-c3n[nH]c4c3CCC4)n[nH]c2=S)cc1,-1,-9,100*,0,-2
CCOC(=O)Cn1c(=O)oc2cc(S(=O)(=O)NCCC(C)C)ccc21,2,8,-8,0,3
Brc1ccc(CSc2nnc(-c3ccccn3)n2Cc2ccco2)cc1,0,18*,13,0,-2
CCCCNC(=O)CC(C(=O)N1CCc2ccccc21)n1ccnc1 (configuration not stated),1,-4,-13,1,-1
CC(Oc1cccnc1[N+](=O)[O-])C(=O)N1CCc2ccccc21 (configuration not stated),-1,/,-3,/,/
N#Cc1cc(C(=O)c2ccccc2O)cn(-c2nccs2)c1=O,239*,13,-224,34*,47*
COc1ccc(N2CC(C(=O)N3CCN(c4ccccc4OC)CC3)CC2=O)cc1 (configuration not stated),0,-5,-5,/,/
CCN(CC)c1ccc(C(=C2C=CC(=[N+](CC)CC)C=C2)c2ccccc2)cc1,91*,/,-9,/,/
